Measurements: ChEMBL document CHEMBL2346584, “Microwave assisted nano (ZnO-TiO2) catalyzed synthesis of some new 4,5,6,7-tetrahydro-6-((5-substituted-1,3,4-oxadiazol-2-yl)methyl)thieno[2,3-c]pyridine as antimicrobial agents” (2013)
≈ marks a conversion by molar mass, not a printed value. Calls of active or inactive are those of the source. No cut-off for these calls is given here.

Legend:
Aspergillus niger = experiment: Antifungal activity against Aspergillus niger NCIM 1196 by agar method; format: functional
In short: (§1)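 MIC values were obtained with the standard agar method, with miconazole as the reference antifungal standard.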

Escherichia coli = experiment: Antibacterial activity against Escherichia coli NCIM 2256 by agar method; format: functional
In short: (§2)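 Read-out was the minimum inhibitory concentration (MIC), determined by the standard agar method. Ciprofloxacin and ampicillin served as reference antibacterial standards.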

Staphylococcus aureus = experiment: Antibacterial activity against Staphylococcus aureus NCIM 2901 by agar method; format: functional; in short: as §2
Pseudomonas aeruginosa [1] = experiment: Antibacterial activity against Pseudomonas aeruginosa NCIM 2036 up to 400 ug/ml by agar method; format: functional, organism-based; in short: as §2
Candida albicans = experiment: Antifungal activity against Candida albicans NCIM 3471 by agar method; format: functional; in short: as §1
Bacillus subtilis [2] = experiment: Antibacterial activity against Bacillus subtilis NCIM 2063 up to 400 ug/ml by agar method; format: functional, organism-based; in short: as §2
Bacillus subtilis [3] = experiment: Antibacterial activity against Bacillus subtilis NCIM 2063 by agar method; format: functional; in short: as §2
Pseudomonas aeruginosa [4] = experiment: Antibacterial activity against Pseudomonas aeruginosa NCIM 2036 by agar method; format: functional; in short: as §2

SMILES	MIC (Aspergillus niger) [µg/mL]	MIC (Escherichia coli) [µg/mL]	MIC (Staphylococcus aureus) [µg/mL]	MIC (Candida albicans) [µg/mL]	MIC (Bacillus subtilis [3]) [µg/mL]	MIC (Pseudomonas aeruginosa [4]) [µg/mL]	Activity (Pseudomonas aeruginosa [1])	Activity (Bacillus subtilis [2])
O=C(O)c1cn(C2CC2)c2cc(N3CCNCC3)c(F)cc2c1=O [CIPROFLOXACIN]	–	25 (≈ 75.4 µM)	50 (≈ 151 µM)	–	–	–	–	–
Fc1ccc(-c2nnc(CN3CCc4ccsc4C3)o2)cc1	60 (≈ 190 µM)	25 (≈ 79.3 µM)	25 (≈ 79.3 µM)	20 (≈ 63.4 µM)	50 (≈ 159 µM)	100 (≈ 317 µM)	–	–
CC1(C)S[C@@H]2[C@H](NC(=O)[C@H](N)c3ccccc3)C(=O)N2[C@H]1C(=O)O [AMPICILLIN]	–	100 (≈ 286 µM)	250 (≈ 715 µM)	–	250 (≈ 715 µM)	100 (≈ 286 µM)	–	–
Clc1ccc(-c2nnc(CN3CCc4ccsc4C3)o2)c(Cl)c1	60 (≈ 164 µM)	50 (≈ 137 µM)	75 (≈ 205 µM)	20 (≈ 54.6 µM)	75 (≈ 205 µM)	125 (≈ 341 µM)	–	–
Clc1ccc(COC(Cn2ccnc2)c2ccc(Cl)cc2Cl)c(Cl)c1 (stereo not given) [MICONAZOLE]	12.5 (≈ 30 µM)	–	–	25 (≈ 60.1 µM)	–	–	–	–
c1c[nH]c(-c2nnc(CN3CCc4ccsc4C3)o2)c1	120 (≈ 419 µM)	50 (≈ 175 µM)	75 (≈ 262 µM)	60 (≈ 210 µM)	100 (≈ 349 µM)	125 (≈ 437 µM)	–	–
c1ccc(-c2nnc(CN3CCc4ccsc4C3)o2)nc1	60 (≈ 201 µM)	50 (≈ 168 µM)	50 (≈ 168 µM)	40 (≈ 134 µM)	100 (≈ 335 µM)	150 (≈ 503 µM)	–	–

Second part, led by results:

MIC (Aspergillus niger) [µg/mL]	MIC (Escherichia coli) [µg/mL]	MIC (Staphylococcus aureus) [µg/mL]	MIC (Candida albicans) [µg/mL]	MIC (Bacillus subtilis [3]) [µg/mL]	MIC (Pseudomonas aeruginosa [4]) [µg/mL]	SMILES	Activity (Pseudomonas aeruginosa [1])	Activity (Bacillus subtilis [2])
100 (≈ 304 µM)	125 (≈ 379 µM)	100 (≈ 304 µM)	40 (≈ 121 µM)	–	–	Oc1ccc(-c2nnc(CN3CCc4ccsc4C3)o2)cc1O	inactive	inactive
120 (≈ 328 µM)	50 (≈ 137 µM)	50 (≈ 137 µM)	20 (≈ 54.6 µM)	50 (≈ 137 µM)	100 (≈ 273 µM)	Clc1cccc(Cl)c1-c1nnc(CN2CCc3ccsc3C2)o1	–	–
140 (≈ 428 µM)	125 (≈ 382 µM)	100 (≈ 305 µM)	80 (≈ 244 µM)	125 (≈ 382 µM)	175 (≈ 534 µM)	COc1ccc(-c2nnc(CN3CCc4ccsc4C3)o2)cc1	–	–
100 (≈ 301 µM)	100 (≈ 301 µM)	75 (≈ 226 µM)	60 (≈ 181 µM)	100 (≈ 301 µM)	250 (≈ 753 µM)	Clc1ccc(-c2nnc(CN3CCc4ccsc4C3)o2)cc1	–	–
80 (≈ 264 µM)	25 (≈ 82.4 µM)	75 (≈ 247 µM)	40 (≈ 132 µM)	50 (≈ 165 µM)	150 (≈ 494 µM)	c1csc(-c2nnc(CN3CCc4ccsc4C3)o2)c1	–	–
140 (≈ 447 µM)	175 (≈ 558 µM)	175 (≈ 558 µM)	60 (≈ 191 µM)	–	–	Oc1ccc(-c2nnc(CN3CCc4ccsc4C3)o2)cc1	inactive	inactive
160 (≈ 538 µM)	150 (≈ 504 µM)	125 (≈ 420 µM)	80 (≈ 269 µM)	150 (≈ 504 µM)	300 (≈ 1010 µM)	c1ccc(-c2nnc(CN3CCc4ccsc4C3)o2)cc1	–	–
140 (≈ 422 µM)	125 (≈ 377 µM)	100 (≈ 301 µM)	80 (≈ 241 µM)	100 (≈ 301 µM)	200 (≈ 603 µM)	Clc1ccccc1-c1nnc(CN2CCc3ccsc3C2)o1	–	–
